Reference: PubChem BioAssay
The source made the active and inactive calls.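 Rule for the calls, unless noted: active = fluorescence slope after compound addition differing from the mean of all tested samples at 99.7% confidence, mostly higher but some lower; inactive = the rest.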

How the values were obtained:
[1] = inhibitors of TNFa-induced NFkB p65 translocation, primary screen, imaging, HUVEC, MLSMR starter and 10KST1 sets (AID 438;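 active = inhibition above 20% together with a positive visual image hit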;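 note: compound added about 3h40 before a 20 min TNFalpha stimulation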;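 for inhibition: signal is the nuclear over cytoplasmic p65 intensity ratio per well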); conditions: HUVEC TNFa-induced p65 nuclear translocation; cell count: measured here: nuclei count (cytotoxicity indicator), at 2.08 µM; inhibition: at 2 µM, stronger effect = higher value, 0% TNFa-plus-vehicle, 100% no-TNFa wells
[2] = inhibitors of mutant huntingtin aggregation, primary screen, imaging, exon1htt(103Q)mCFP cells, high-content imaging (AID 483;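 active = visual image review flags a hit and inhibition of aggregation exceeds 20%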;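 note: compound exposure lasted 3 days before fixation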;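 for nuclei count: percent of the per-plate median nuclei count of sample wells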); conditions: exon1htt(103Q)mCFP cell line, aggregate imaging, at 2 µM; inhibition of aggregation: stronger effect = higher value; nuclei count: measured here: cell count, toxicity
[3] = inhibitors of E-selectin induction by TNFa, primary screen, imaging, HUVEC, immunofluorescence, MLSMR starter and 10KST1 sets (AID 487;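 active = visually confirmed hit in the image check and inhibition above 20%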;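 for inhibition: signal is fraction of cell area covered by stained E-selectin grains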;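 for nuclei count: 100% = median nuclei count of all wells on the same plate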); conditions: HUVEC TNFalpha-induced E-selectin immunofluorescence imaging, at 2 µM; inhibition: stronger effect = higher value; nuclei count: measured here: cell number, toxicity
[4] = biological target: Voltage-gated potassium channel subunit beta-2 (Rattus norvegicus) (UniProt P62483); assay: KvBeta enzyme negative modulators, primary screen, biochemical, NADPH fluorescence (AID 622;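 active = fluorescence slope higher than the sample average by over 3 SD, cut at about -0.22 in these data, passing the limit was not always enough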;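 note: slope of raw intensity against log time taken from 70 to 1610 s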); conditions: recombinant KvBeta, 4-cyanobenzaldehyde reduction, at 10 µM, stronger effect = higher value
[5] = biological target: Voltage-gated potassium channel subunit beta-2 (Rattus norvegicus) (UniProt P62483); assay: KvBeta positive modulators, primary screen, biochemical, NADPH fluorescence (AID 623;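 active = NADPH fluorescence slope more negative than the mean of all samples by about 3 SD, 99.7% confidence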;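 note: fluorescence intensity change per second fitted from 20 to 320 s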); conditions: Recombinant KvBeta, NADPH fluorescence decrease slope, 10 min; at 10 µM; stronger effect = lower value
[6] = biological target: Muscarinic acetylcholine receptor M4 (Homo sapiens) (UniProt P08173); assay: compounds altering M4/GIRK thallium flux, either direction, primary screen, M4 allosteric agonist project, cell-based, HEK293 M4/GIRK, BTC-AM (AID 625); conditions: at 10 µM, actives lie on both sides;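 note: thallium influx through GIRK channels coupled to M4 in HEK293 cells with BTC-AM dye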
Method in brief: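 Assay system: HEK293 cells with M4 receptor and GIRK channels / Controls: carbachol and DMSO controls / Schedule: 1 h dye loading, 2 min kinetic read / Technique: kinetic fluorescence with BTC-AM dye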

[7] = inhibitors of Sendai virus-induced IRF3 signaling, primary screen, TLR/RLR signaling modifier project, cell-based, Sendai virus stimulus, luciferase, 10K MLSCN set (AID 602276;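 active = inhibition at or above 50% at 10 µM; inactive = inhibition below 50%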;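 note: firefly luciferase from ISG56 promoter only with Renilla not read in this screen; 0% = Sendai virus plus DMSO and 100% = medium plus DMSO without virus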); conditions: HEK293 RL24 IRF3 luciferase reporter, at 10 µM, stronger effect = higher value
[8] = inhibitors of poly I:C-induced TLR3 signaling, primary screen, cell-based, poly I:C stimulus, luciferase, 10K MLSCN set (AID 602277;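 active = inhibition of the reporter signal at or above 50%; inactive = inhibition below 50%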); conditions: HEK293-TLR3 RL24 IRF3 luciferase reporter, at 10 µM, stronger effect = higher value

Muscarinic acetylcholine receptor M4 (Homo sapiens), sequence (P08173 whole entry, looked up): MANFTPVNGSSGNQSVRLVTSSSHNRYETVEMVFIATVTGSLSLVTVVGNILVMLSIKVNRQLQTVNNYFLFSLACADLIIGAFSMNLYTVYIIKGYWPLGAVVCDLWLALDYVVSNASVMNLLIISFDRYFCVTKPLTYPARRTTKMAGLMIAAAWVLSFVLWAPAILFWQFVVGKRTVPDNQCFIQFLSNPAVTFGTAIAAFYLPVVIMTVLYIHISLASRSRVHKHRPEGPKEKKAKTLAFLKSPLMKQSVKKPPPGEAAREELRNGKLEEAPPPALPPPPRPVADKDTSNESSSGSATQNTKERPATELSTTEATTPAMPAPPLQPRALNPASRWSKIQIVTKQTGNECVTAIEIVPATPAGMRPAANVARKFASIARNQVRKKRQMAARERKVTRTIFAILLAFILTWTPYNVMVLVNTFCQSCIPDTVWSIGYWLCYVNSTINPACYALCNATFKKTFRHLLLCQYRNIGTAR
Voltage-gated potassium channel subunit beta-2 (Rattus norvegicus), sequence (P62483 whole entry, looked up): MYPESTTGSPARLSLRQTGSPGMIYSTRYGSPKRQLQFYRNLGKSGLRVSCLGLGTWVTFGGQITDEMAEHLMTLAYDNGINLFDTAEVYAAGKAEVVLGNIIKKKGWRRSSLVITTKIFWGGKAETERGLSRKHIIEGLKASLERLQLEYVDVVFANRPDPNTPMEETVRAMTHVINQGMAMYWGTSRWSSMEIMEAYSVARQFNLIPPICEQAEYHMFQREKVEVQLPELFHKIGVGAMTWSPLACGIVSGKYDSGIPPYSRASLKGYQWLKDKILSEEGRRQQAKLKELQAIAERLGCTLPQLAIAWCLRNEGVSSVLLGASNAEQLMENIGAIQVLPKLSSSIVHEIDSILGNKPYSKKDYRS

SMILES | cell count [1] | inhibition [1] | inhibition of aggregation [2] | nuclei count [2] | inhibition [3] | nuclei count [3] | fluorescence slope [4] | NADPH fluorescence slope [5] | fluorescence slope [6] | inhibition [7] | inhibition [8]
O=c1[nH]c(SCc2cc(=O)n3ccccc3n2)nc2c1CCC2 | 681 | -8.4% (inactive) | -47.8% (inactive) | 87.5% | -123% (inactive) | 106% | -0.381 (inactive) | 2.3e-05 (inactive) | 0.00602 (inactive) | 16.7% (inactive) | 20.7% (inactive)
COc1ccccc1NC(=O)C1CC(=O)N(c2ccc(F)cc2)C1 (stereo not drawn) | 402 | 4.5% (inactive) | 13.8% (inactive) | 101% | -46.4% (inactive) | 110% | -0.583 (inactive) | -9.7e-05 (inactive) | 0.00373 (inactive) | -15.4% (inactive) | -26.4% (inactive)
O=C(CCSc1ccccc1)N1CCOCC1 | 339 | 0.4% (inactive) | -7.3% (inactive) | 104% | -90.9% (inactive) | 105% | -0.562 (inactive) | -0.000154 (inactive) | 0.00456 (inactive) | -18.7% (inactive) | -64.6% (inactive)
CCCCCOC(=O)CSc1nnc(-c2cc(OC)c(OC)c(OC)c2)o1 | 747 | -21.6% (inactive) | 16.3% (inactive) | 116% | -73.6% (inactive) | 119% | -0.363 (inactive) | -3.4e-05 (inactive) | 0.00542 (inactive) | 3.74% (inactive) | 10.4% (inactive)
CCCC(=O)Nc1ccc(NC(=O)c2cccs2)cn1 | 425 | 6.7% (inactive) | 10.4% (inactive) | 106% | -445% (inactive) | 140% | -0.578 (inactive) | -3.4e-05 (inactive) | 0.00548 (inactive) | -12.8% (inactive) | -57.7% (inactive)
O=C(CSc1nnc(-c2ccccc2Cl)n1Cc1ccco1)Nc1ccc2c(c1)OCCO2 | 309 | 0.8% (inactive) | 3.4% (inactive) | 88.5% | -75.1% (inactive) | 107% | -0.391 (inactive) | -9.8e-05 (inactive) | 0.00631 (inactive) | 8.89% (inactive) | 18.1% (inactive)
COc1ccc(CC(=O)Nc2ccc(-c3nnc(-c4ccc(C)cc4)o3)cc2)cc1 | 411 | 0.5% (inactive) | -17.7% (inactive) | 102% | -101% (inactive) | 109% | -0.454 (inactive) | -9.3e-06 (inactive) | 0.0071 (inactive) | 8.75% (inactive) | 18.4% (inactive)
C=CCn1cnc2c(NCc3ccccc3)ncnc21 | 387 | -13.3% (inactive) | 3% (inactive) | 98.8% | 20.4% (inactive) | 142% | -0.587 (inactive) | 3.1e-05 (inactive) | 0.00713 (inactive) | -54.3% (inactive) | -89% (inactive)
O=S1(=O)C=CC(Nc2cccc(Cl)c2)C1 (stereo not drawn) | 682 | -1% (inactive) | -6.1% (inactive) | 97.2% | -7.5% (inactive) | 98.1% | -0.447 (inactive) | -6.1e-05 (inactive) | 0.0065 (inactive) | 22.9% (inactive) | 30.3% (inactive)
COc1ccc(C)cc1S(=O)(=O)N1CCN(Cc2ccccc2)CC1 | 708 | -7.1% (inactive) | -4.2% (inactive) | 98.5% | -41.3% (inactive) | 102% | -0.558 (inactive) | -1.1e-05 (inactive) | 0.00529 (inactive) | 21.4% (inactive) | 19.5% (inactive)
CN=C1CC(C)(C)CC(=O)/C1=C(/O)CCC(=O)NC | 367 | 10.4% (inactive) | 10.3% (inactive) | 104% | 50.5% (inactive) | 90.9% | -0.45 (inactive) | -1.9e-05 (inactive) | 0.00526 (inactive) | 13% (inactive) | 15.4% (inactive)
COc1cccc(OC)c1C(=O)n1nc(C)cc1C | 489 | -18.1% (inactive) | -12.3% (inactive) | 99.8% | -10.8% (inactive) | 95.6% | -0.591 (inactive) | -3.7e-05 (inactive) | 0.00413 (inactive) | 14.5% (inactive) | 4.66% (inactive)
CS(=O)(=O)c1ccc2nc(NC(=O)CCC(=O)c3cccs3)sc2c1 | 517 | 2.6% (inactive) | -3.8% (inactive) | 105% | -87.7% (inactive) | 95.8% | -0.594 (inactive) | 1.3e-06 (inactive) | 0.00448 (inactive) | 14.5% (inactive) | 4.68% (inactive)
O=S(=O)(c1ccc2c(c1)nc1n2CCC1)N1CCOCC1 | 519 | -1.9% (inactive) | -0.2% (inactive) | 96.3% | -18.9% (inactive) | 107% | -0.423 (inactive) | 2.5e-05 (inactive) | 0.00774 (inactive) | -4.44% (inactive) | 13.8% (inactive)
CSc1nc2c(ccc3ccccc32)o1 | 572 | 4.2% (inactive) | -4.8% (inactive) | 104% | -70.5% (inactive) | 102% | -0.566 (inactive) | -1.5e-05 (inactive) | 0.00656 (inactive) | -5.19% (inactive) | -21.2% (inactive)
COc1cc(OC)cc(C(=O)N2CCN(C(=O)c3ccc(OC)c(OC)c3)CC2)c1 | 358 | -2% (inactive) | -5.3% (inactive) | 126% | -20.6% (inactive) | 89.3% | -0.603 (inactive) | 3.5e-06 (inactive) | 0.00572 (inactive) | 4.07% (inactive) | 14.7% (inactive)
Cc1ccccc1NS(=O)(=O)c1ccc(NC(=O)c2ccco2)cc1 | 349 | 1.1% (inactive) | 5.8% (inactive) | 94.7% | -24.6% (inactive) | 119% | -0.587 (inactive) | 1.9e-07 (inactive) | 0.00578 (inactive) | 15.3% (inactive) | 13.6% (inactive)
Cc1nc2nc(Cc3ccccc3)[nH]n2c(=O)c1Cc1ccccc1 | 351 | -3.3% (inactive) | -11.2% (inactive) | 97% | -62.2% (inactive) | 96.1% | -0.576 (inactive) | -4.3e-05 (inactive) | 0.0029 (inactive) | 9.12% (inactive) | 15.7% (inactive)
CCOC(=O)C1CCN(C(=O)CSc2cc(=O)n(CC)c3ccccc23)CC1 | 378 | 2.2% (inactive) | -0.2% (inactive) | 110% | -26.1% (inactive) | 111% | -0.629 (inactive) | 6.5e-05 (inactive) | 0.00567 (inactive) | -0.518% (inactive) | 38.8% (inactive)
CCCCn1c(CN2CCN(c3cccc(Cl)c3)CC2)nc2c1c(=O)n(C)c(=O)n2C | 581 | 3.4% (inactive) | 10.6% (inactive) | 100% | -3.3% (inactive) | 103% | -0.597 (inactive) | -6.6e-05 (inactive) | 0.00321 (inactive) | 14.4% (inactive) | -1.69% (inactive)
Cn1c(SCc2ccc3c(c2)OCO3)nnc1-c1ccccc1 | 344 | 9.8% (inactive) | 15.3% (inactive) | 93.9% | -72.5% (inactive) | 126% | -0.526 (inactive) | 4.8e-05 (inactive) | 0.00602 (inactive) | -9.99% (inactive) | -38.3% (inactive)
O=C(Cc1nn[nH]n1)NCCC1=CCCCC1 | 402 | 1.7% (inactive) | 2.5% (inactive) | 99.7% | -1.4% (inactive) | 113% | -0.567 (inactive) | -8.7e-06 (inactive) | 0.00606 (inactive) | 5.61% (inactive) | 18% (inactive)
Cc1nn(-c2ccc(F)cc2)c(C)c1NS(=O)(=O)c1ccc(Cl)cc1 | 307 | 4.2% (inactive) | 17.1% (inactive) | 89.1% | -56% (inactive) | 98.7% | -0.382 (inactive) | -4.6e-05 (inactive) | 0.00631 (inactive) | 13.3% (inactive) | 18.8% (inactive)
COCCNC(=O)CSc1nc(-c2ccc(OC)c(OC)c2)cc(C(F)(F)F)n1 | 430 | 3.4% (inactive) | -8.2% (inactive) | 104% | -34.3% (inactive) | 115% | -0.445 (inactive) | -0.000127 (inactive) | 0.00332 (inactive) | 17.7% (inactive) | 14.6% (inactive)
CCn1nnc(NC(=O)c2cc3ccccc3o2)n1 | 332 | 0.5% (inactive) | 7.1% (inactive) | 87.2% | -51% (inactive) | 102% | -0.297 (inactive) | -7.3e-06 (inactive) | 0.00628 (inactive) | -50.7% (inactive) | -120% (inactive)
Cn1c(-c2ccc(F)cc2)cnc1NCc1ccccc1 | 710 | -2.3% (inactive) | 21% (inactive) | 74.6% | -25.9% (inactive) | 125% | -0.471 (inactive) | -3e-06 (inactive) | 0.0028 (inactive) | 6.58% (inactive) | -8.43% (inactive)
Cc1ccc(S(=O)(=O)NCCC(=O)OCn2nnc3ccccc3c2=O)cc1 | 603 | -0.8% (inactive) | 5% (inactive) | 102% | -272% (inactive) | 119% | -0.454 (inactive) | -4.9e-05 (inactive) | 0.00588 (inactive) | 15.2% (inactive) | 28% (inactive)
O=C(O)CCNc1ccc2c(c1)OCCO2 | 510 | -26.5% (inactive) | 10% (inactive) | 118% | -25.3% (inactive) | 116% | -0.348 (inactive) | -3.8e-05 (inactive) | 0.00514 (inactive) | 4.8% (inactive) | 5.31% (inactive)
